High-throughput results deposited in PubChem by several laboratories.
Only some compounds are listed: those with a hit (about 1.4% of all), similar ones and a draw of the others.
PG9 binder: small molecules binding HIV-1 gp120 antibody PG9; TR-FRET gp120-PG9 antibody binding; inhibition, % at 6.7 µM; 0.43% of 360,000 active; AID 624416; in the data active means inhibition above about 8.5%
Rev-erbA mod: modulators of human Rev-erb alpha DNA binding; P20393; Rev-erbα–FITC-DNA binding, fluorescence polarization, 90 min; activity, % at 10 µM; 0.79% of 370,000 active; AID 1259318;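 active means activity above about 14%, limit read from the data; passing the limit was not always enough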;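 further: 0% = DMSO wells with 35 nM protein and 100% = DMSO wells with 750 nM protein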
NR2E3 ag-1: agonists of human NR2E3 nuclear receptor; 0.35% of 360,000 active; CHO-S Gal4-NCOR/VP16-NR2E3 two-hybrid, luciferase; Q9Y5X4; AID 602229; inhibition of corepressor binding, % at 3.98 µM;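 active means inhibition above the mean of all tested compounds plus 3 SD, cut at about 70% in these data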;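 further: 0% = DMSO with NR2E3 transfected cells and 100% = cells lacking NR2E3 construct; higher means lower luciferase signal from less NR2E3 corepressor binding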
Target sequence (Q9Y5X4 whole entry, looked up, the tested form may be a part): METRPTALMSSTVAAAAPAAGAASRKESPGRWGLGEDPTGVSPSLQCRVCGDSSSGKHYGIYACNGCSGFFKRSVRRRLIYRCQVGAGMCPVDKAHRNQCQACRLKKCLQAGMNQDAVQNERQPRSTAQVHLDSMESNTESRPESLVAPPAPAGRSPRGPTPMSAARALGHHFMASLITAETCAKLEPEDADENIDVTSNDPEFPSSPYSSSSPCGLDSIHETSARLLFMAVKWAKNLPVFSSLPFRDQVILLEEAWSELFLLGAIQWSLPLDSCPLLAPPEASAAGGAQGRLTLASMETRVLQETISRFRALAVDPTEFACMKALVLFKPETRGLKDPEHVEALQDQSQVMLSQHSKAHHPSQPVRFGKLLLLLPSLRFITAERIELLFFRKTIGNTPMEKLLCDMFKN
NR2E3 ag-2: NR2E3 (human) agonism | inhibition of corepressor binding, % at 4.78 µM | Q9Y5X4 | GST-NR2E3/biotin-RetCOR TR-FRET, 1536-well | 0.12% of 320,000 active;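 active means percent inhibition above the cutoff of mean plus 3 SD of all tested compounds, set per screening campaign, cut at about 20% in these data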;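 further: 0% = DMSO wells and 100% = biotin wells as full block of FRET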
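Assay system: NR2E3–RetCOR corepressor complex. Quantity: 1.35 nM GST-NR2E3. Buffer or medium: pH 7.5 Tris-based buffer. Reagent: biotinylated RetCOR corepressor at 7 nM final. Schedule: 5 h at 4 °C. Detection: TR-FRET, emission read at 617 and 671 nm. Replicates: one well per compound, singlicate testing.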
Rev-erbA confirm: confirmation of modulators of human Rev-erb alpha DNA binding. shares compounds with Rev-erbA mod. Rev-erb alpha FITC-DNA binding, fluorescence polarization, 90 min. activation, % at 25 µM. 61% of 3,000 active. AID 1259319;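 active means activation at or above a set limit, or at least 3 SD above the negative control mean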;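 further: 0% = 35 nM protein with DMSO and 100% = 750 nM protein high control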
RORg DNA counter: counter-screen for Rev-erb alpha modulators: RORgamma DNA binding. shares compounds with Rev-erbA mod. purified RORgamma protein-FITC-DNA binding, fluorescence polarization. IC50, µM. 8% of 910 active. AID 1259320;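 active means Compounds whose fitted half-maximal concentration for disrupting protein-DNA binding is below 10 micromolar; the record names Rev-erb in its text, so the target is in doubt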
* marks the source's active call; other numbers are inactive results; i = inactive; . = not tested or not shown.

SMILES	PG9 binder	Rev-erbA mod	NR2E3 ag-1	NR2E3 ag-2	Rev-erbA confirm	others
COc1ccc(-c2cc3ccc(OCC(C)=O)cc3oc2=O)cc1OC	-1.1	19.2*	-55.7	0.8	14.9
CC(=O)c1sc2c(c1OC(=O)c1ccc(Cl)cc1)c(=O)n(-c1ccccc1)c(=S)n2-c1ccccc1	-0.6	44.7*	8.9	.	10.0
Cc1nc(NC(=O)c2cccc(-c3cc4ccccc4oc3=O)c2)ccc1Br	0.4	18.7	-111.6	-6.9	.
COc1ccc(COC(=O)C2CCN(S(=O)(=O)c3cccs3)CC2)cc1	0.3	11.1	-14.5	0.5	.
CCS(=O)(=O)N1CCN(c2ncnc3sc(C)c(C)c23)CC1	-0.2	-0.7	7.1	2.3	.
COc1cccc(NC(=O)Nc2ccncc2)c1	-2.7	0.4	-17.0	0.6	.
S=c1nc(C2CC2)[nH]c2ccccc12	2.6	1.6	9.7	18.0	.
COc1ccccc1N(C(=O)c1snc(C(N)=O)c1N)C(C(=O)NC1CCCC1)c1ccc(N(C)C)cc1 (centres undefined)	-1.7	36.2*	-29.5	0.3	10.4
CC(=O)N1c2ccccc2S(=O)(=O)c2c1ccc1ccccc21	1.1	22.5*	-9.9	.	-1.7
CCCCn1c(=O)[nH]c(=O)c2c1nc(-c1ccc(-c3ccccc3)cc1)n2C	-1.5	20.3	-22.0	7.0	.
O=C(Nc1cccc(C(F)(F)F)c1)c1cccc2c(-c3cccnc3)coc12	.	.	-59.0	.	.
COc1ccccc1C(=O)Nc1ccc2c(c1)CN(Cc1cnc(C)s1)CC2	-1.5	0.6	1.6	1.1	.
Cc1cccc(C)c1OC(=O)CSc1nnc(-c2ccccc2O)o1	5.5	28.8*	16.1	3.8	26.4*
O=c1c2ccccc2ncn1-c1ccc(Cl)c(Cl)c1	-1.0	29.5*	-74.1	2.9	36.8*	RORg DNA counter=>40
CC(C(=O)N1CCc2ccccc21)N1CCN(S(=O)(=O)c2ccc(C(F)(F)F)cc2)CC1 (centres undefined)	0.0	16.6*	-7.6	0.3	-2.7
Cc1cc(C)c2nc(SCC#N)cc(C)c2c1	-1.0	3.5	-41.0	3.1	.
COC(=O)CCC(=O)Nc1sc(C)c(C)c1C(N)=O	2.2	0.1	-23.8	3.0	.
COc1ccc(-c2c(C)nc(N)nc2-c2ccc(OCc3ccc(C)cc3)cc2O)cc1OC	-1.9	123.5*	5.4	1.2	84.8*	RORg DNA counter=>40
CCOC(=O)c1nn(-c2ccc(F)cc2)c(=O)cc1OCC(=O)Nc1ccc(F)c(F)c1	-1.2	170.0*	2.8	-2.1	128.7*	RORg DNA counter=i
Cc1cnc(NC(=O)Cc2ccccc2F)s1	-0.2	-2.8	-2.4	1.6	.
CN1CCN(C2CN(C3CCCC3)S(=O)(=O)C2)CC1 (centres undefined)	0.4	-2.8	-3.9	.	.
COc1ccc(Br)cc1CNC(=O)C1CCC(=O)N1C(C)C (centres undefined)	-0.6	-6.0	-30.8	2.3	.
C(=NN1CCCCCC1)c1cccc2ccccc12	0.0	-0.3	5.6	.	.
Cc1ccc2c(C(=O)CSc3ccccc3)c(C)[nH]c2c1	-5.3	30.3*	-24.3	-5.6	28.2*
O=c1[nH]cnc2c1sc1nc(C(F)F)cc(-c3ccccc3)c12	5.2	31.6*	-17.0	12.2	28.1*
SMILES	PG9 binder	Rev-erbA mod	NR2E3 ag-1	NR2E3 ag-2	Rev-erbA confirm	others
COCCNC(=S)N(C)[C@H]1C[C@H]2c3[nH]c4c(-c5ccccc5)cccc4c3CCN2C(=O)[C@H]1[C@H](C)O	-1.1	-6.2	.	.	.
O=C(Cc1ccc(Cl)cc1)c1c[nH]c(C(=O)NCc2cccnc2)c1	1.2	18.7*	10.9	0.0	34.5*	RORg DNA counter=>40
Nc1ccc2nc3c(=O)n(CCc4ccccc4)c(=O)[nH]c3nc2c1	-6.0	71.8*	-10.4	-4.7	63.8*	RORg DNA counter=i
CCn1c(=O)cc(SCC(=O)Nc2ccc(Cl)cc2)c2ccccc21	0.3	137.6*	-3.0	-0.7	90.3*	RORg DNA counter=>40
Cn1nc(C(C)(C)C)cc1NC(=O)C1(C)CCN1C(=O)c1ccccc1CCc1ccccc1 (centres undefined)	-0.9	19.7*	-11.3	.	-1.3
CCn1c(=O)c(CCC(=O)NCC2CCCO2)c(C)c2c(C)nn(-c3ccc(C)cc3)c21 (centres undefined)	4.4	19.5*	-38.2	-1.2	2.4
NS(=O)(=O)c1ccc(CNC(=O)c2cc(-c3ccccn3)nc3ccc(Cl)cc23)cc1	7.2	23.2*	-7.1	-171.9	18.7*
Cc1c(CC(=O)NCCCC(=O)O)c(=O)oc2c(C)c3oc4c(c3cc12)CCCC4	-0.7	-2.7	-18.2	1.0	.
CCc1cc2ccc(C)cc2nc1SCC(=O)Nc1cc(C)on1	4.5	17.2*	-13.6	-6.3	9.0
Cc1cccc(C(=O)OCC(=O)c2cccc(Br)c2)c1O	0.6	19.3*	5.5	1.0	5.3
O=C(/C=C\Nc1ccc2c(c1)OCO2)c1ccccn1	-1.5	28.3*	-26.0	1.0	3.7
CCOc1ccc(-n2c(SCC(=O)Nc3ccc4c(c3)OCCO4)nc3c(c2=O)SCC3)cc1	0.8	4.1	-13.7	3.9	.
COc1ccc(/C=C/c2nnc(NC(=O)c3ccco3)s2)cc1	-0.1	-0.4	-73.0	-0.5	.
CP(=O)(COC(=O)c1ccccc1)COC(=O)c1ccccc1	-1.1	-4.0	1.6	-1.1	.
Cc1ccc([C@H]2C(C(=O)O)=C[C@@H](CC3CCCC3)N2S(=O)(=O)c2ccc(C)cc2)cc1	0.8	6.0	-4.2	.	.
COc1ccc(C2=NCCn3nc4cc([N+](=O)[O-])ccc4c32)cc1	0.2	0.5	-2.3	0.7	.
COc1ccc2nc(SCC(=O)Nc3cc(C)on3)c(C#N)cc2c1	-4.8	60.9*	-21.0	0.2	27.4*
O=C(O)CC/C(=C\c1ccc(N2CCCC2)c([N+](=O)[O-])c1)c1nc2ccccc2s1	0.6	-1.9	-20.1	5.5	.
CCOC(=O)c1sc(=NC(=O)CCSc2ccccc2)n(C)c1C	-1.5	26.7*	-33.6	4.3	12.8
CC(C)(C)c1ccc(C(=O)NCC(=O)OCC(=O)c2ccc3c(c2)-c2ccccc2C3)cc1	-1.6	25.9*	1.3	-0.1	8.1
c1ccc(OCCSc2nc3ccccc3[nH]2)cc1	-0.6	-0.4	-71.7	3.3	.
O=C(COC(=O)CNC(=O)c1ccc([N+](=O)[O-])o1)Nc1ncc(Cl)cc1Cl	-4.0	-7.4	1.2	1.6	.
CCOc1cccc2sc(NC(=O)c3ccc(Br)s3)nc12	-0.2	29.6*	-30.3	2.5	33.4*	RORg DNA counter=>40
COc1ccc(-c2oc(=O)c3cc(OC)c(OC)cc3c2C#CC2(O)CCCCC2)cc1	-0.4	27.0*	3.4	.	-2.6
CCOC(=O)Cn1c(=NC(=O)C2CC2)sc2c(C)cc(C)cc21	21.4*	17.9*	-21.0	1.2	-8.2
CCOC(=O)c1sc(C)nc1C1CCN(C(=O)OCC)CC1	-0.5	9.9	12.1	2.3	.
CCOc1ncccc1C(=O)Nc1cc(S(=O)(=O)N2CCOCC2)ccc1OCC(F)(F)F	0.2	30.8*	2.1	.	15.0*
Cc1oc2ccc(O)cc2c1C(=O)c1ccc([N+](=O)[O-])cc1	-2.9	-3.2	-37.6	1.6	.
S=c1nc(C2CCCCC2)[nH]c2ccccc12	8.2	16.4*	19.6	18.1	12.7
